Results as given in ChEMBL document CHEMBL1129752, “Novel 3-Pyridyl ethers with subnanomolar affinity for central neuronal nicotinic acetylcholine receptors” (J Med Chem, 1996).

What was measured:
K177 cell line [1] = test: Ability to stimulate Rb+ efflux from human K177 cell preparations containing human alpha4-beta2 receptors; type: functional, cell-based
[2] = target: Neuronal acetylcholine receptor; test: Binding affinity against Nicotinic Acetylcholine Receptor was determined by measuring the displacement of [3H]cytisine from a preparation of whole rat brain.
How it was run: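 Displacement of the radioligand [3H]-(-)-cytisine from a whole rat brain preparation, which mainly labels the α4β2 receptor subtype. The procedure follows a previously published method.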

IMR-32 [3] = test: Ability to stimulate Rb+ efflux from human IMR-32 cell preparations containing human alpha3-betaX receptors; type: functional, cell-based
IMR-32 [4] = test: Maximum efficacy relative to 100(uM) (S)-nicotine for cell preparations containing alpha3-betaX IMR32 cells; type: functional, Homo sapiens
K177 cell line [5] = test: Maximum efficacy relative to 100(uM) (S)-nicotine for cell preparations containing alpha4-beta2 K177 cells; type: functional, Homo sapiens
IMR-32 (Homo sapiens) = test: Ability to stimulate Rb+ efflux from human IMR-32 cell preparations containing human alpha3-betaX receptors

CN1CC[C@@H]1COc1cccnc1
EC50 (K177 cell line [1]; Homo sapiens, K177): 35000 nM | Ki [2]: 3.5 nM | EC50 (IMR-32 [3]): 38000 nM | Max (IMR-32 [4]): 39% | Max (K177 cell line [5]): 103%

c1cncc(OC[C@H]2CCN2)c1
EC50 (K177 cell line [1]; Homo sapiens, K177): 400 nM | EC50 (IMR-32 [3]): 1100 nM | Max (IMR-32 [4]): 116% | Max (K177 cell line [5]): 159%

CN1CC[C@H]1COc1cccnc1
EC50 (K177 cell line [1]; Homo sapiens, K177): 3700 nM | Ki [2]: 0.45 nM | EC50 (IMR-32 [3]): 30000 nM | Max (IMR-32 [4]): 74% | Max (K177 cell line [5]): 116%

CN1CCC[C@@H]1COc1cccnc1
IC50 (K177 cell line [1]): 110000 nM | Ki [2]: 19.7 nM | IC50 (IMR-32 [3]): 54000 nM | Max (IMR-32 [4]): <20% | Max (K177 cell line [5]): <10%

c1cncc(OC[C@H]2CCCN2)c1
EC50 (K177 cell line [1]; Homo sapiens, K177): 4300 nM | Ki [2]: 0.14 nM | EC50 (IMR-32 [3]): 5800 nM | Max (IMR-32 [4]): 100% | Max (K177 cell line [5]): 120%

c1cncc(OC[C@@H]2CCN2)c1
EC50 (K177 cell line [1]; Homo sapiens, K177): 680 nM | EC50 (IMR-32 [3]): 700 nM | Max (IMR-32 [4]): 113% | Max (K177 cell line [5]): 163%

CN1CCC[C@H]1COc1cccnc1 (stereo in doubt; 2a)
EC50 (K177 cell line [1]; k177): 750 nM | Ki [2]: 0.15 nM | Max (IMR-32 [4]): 100%

Clc1ccc(C2CC3CCC2N3)cn1 (stereo not drawn) [EPIBATIDINE]
EC50 (K177 cell line [1]; Homo sapiens, K177): 17 nM | Max (IMR-32 (Homo sapiens)): 156% | EC50 (IMR-32 [3]): 7 nM | Max (IMR-32 [4]): 156%

CN1CCC[C@H]1c1cccnc1 [NICOTINE]
EC50 (K177 cell line [1]; Homo sapiens, K177): 5000 nM | Max (IMR-32 (Homo sapiens)): 100% | Max (IMR-32 [4]): 100%
